Source: ChEMBL document CHEMBL2434844, “Synthesis, antimicrobial, antioxidant activities of novel 6-aryl-5-cyano thiouracil derivatives” (Eur J Med Chem, 2013)
Values after ≈ are worked out from the molar mass of the structure shown. Active and inactive are the calls of the source. No cut-off for these calls is given here.

Columns and labels:
Bacillus cereus [1] = assay: Antibacterial activity against Bacillus cereus ATCC 14579 at 10 mg/disc after 48 hrs by disc-diffusion method; format: functional
In short: (§1)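 Disc diffusion per Bauer method under NCCLS conditions on nutrient agar/Mueller-Hinton agar. Compound dissolved in sterile DMSO at 10 mg/mL, filtered 0.2 µm, stored frozen at -15 °C; 10 mg/disc in DMSO applied. DMSO control. Inhibition zone diameter measured in mm after 48 h incubation at 28 °C.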

Staphylococcus aureus [2] = assay: Antibacterial activity against Staphylococcus aureus ATCC 12600 after 24 hrs by microdilution technique; format: functional
In short: (§2)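 MIC by agar microdilution on Mueller-Hinton agar per NCCLS 1997. Bacteria subcultured overnight at 37 °C on MHA, Candida on SDA at 35 °C for 24-48 h, each passaged at least twice. Incubated 37 °C in humid chamber, read after 24 h.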

Candida albicans [3] = assay: Antifungal activity against Candida albicans ATCC 26555 at 10 mg/disc after 48 hrs by disc-diffusion method; format: functional; in short: as §1
Staphylococcus aureus [4] = assay: Antibacterial activity against Staphylococcus aureus ATCC 12600 at 10 mg/disc after 48 hrs by disc-diffusion method; format: functional; in short: as §1
Escherichia coli [5] = assay: Antibacterial activity against Escherichia coli ATCC 11775 after 24 hrs by microdilution technique; format: functional; conditions: DSM 30083 = JCM 1649, 24 h; in short: as §2
Candida albicans [6] = assay: Antifungal activity against Candida albicans ATCC 26555 after 24 hrs by microdilution technique; format: functional; in short: as §2
Aspergillus flavus [7] = assay: Antifungal activity against Aspergillus flavus ATCC 11495 after 24 hrs by microdilution technique; format: functional
Escherichia coli [8] = assay: Antibacterial activity against Escherichia coli ATCC 11775 at 10 mg/disc after 48 hrs by disc-diffusion method; format: functional, DSM 30083 = JCM 1649; in short: as §1
Bacillus cereus [9] = assay: Antibacterial activity against Bacillus cereus ATCC 14579 after 24 hrs by microdilution technique; format: functional; conditions: ATCC 14579, 24 h; in short: as §2
Aspergillus flavus [10] = assay: Antifungal activity against Aspergillus flavus ATCC 11495 at 10 mg/disc after 48 hrs by disc-diffusion method; format: functional; in short: as §1

| Compound | diameter of the inhibition zone (DIZ) (Bacillus cereus [1]) | MIC (Staphylococcus aureus [2]; ATCC 12600, 24 h) | diameter of the inhibition zone (DIZ) (Candida albicans [3]) | diameter of the inhibition zone (DIZ) (Staphylococcus aureus [4]) | MIC (Escherichia coli [5]) | MIC (Candida albicans [6]) | MIC (Aspergillus flavus [7]) | diameter of the inhibition zone (DIZ) (Escherichia coli [8]) | MIC (Bacillus cereus [9]) | diameter of the inhibition zone (DIZ) (Aspergillus flavus [10]) | MIC (Staphylococcus aureus [2]) | MIC (Candida albicans [6]; ATCC 26555, 24 h) | MIC (Aspergillus flavus [7]; ATCC 11495, 24 h) |
| --- | --- | --- | --- | --- | --- | --- | --- | --- | --- | --- | --- | --- | --- |
| COc1cc(-c2[nH]c(=S)nc(-n3nc(C)cc3C)c2C#N)cc(OC)c1OC | 11 mm | 32 µg/mL (≈ 80.5 µM) | inactive | 11 mm | 32 µg/mL (≈ 80.5 µM) | inactive | inactive | 12 mm | 32 µg/mL (≈ 80.5 µM) | inactive | – | – | – |
| N#Cc1c(-c2ccc(F)cc2)[nH]c(=S)n2c(=S)[nH]nc12 | 11 mm | – | 12 mm | inactive | 64 µg/mL (≈ 211 µM) | – | inactive | 11 mm | 64 µg/mL (≈ 211 µM) | inactive | inactive | 32 µg/mL (≈ 105 µM) | – |
| N#Cc1c(-c2ccc(Br)cc2)[nH]c(=S)n2ncnc12 | 5 mm | 128 µg/mL (≈ 385 µM) | 8 mm | 6 mm | 128 µg/mL (≈ 385 µM) | – | – | 7 mm | 128 µg/mL (≈ 385 µM) | 7 mm | – | 128 µg/mL (≈ 385 µM) | 256 µg/mL (≈ 771 µM) |
| N#Cc1c(-c2ccc(Br)cc2)[nH]c(=S)n2nnnc12 | 13 mm | 16 µg/mL (≈ 48 µM) | inactive | 14 mm | 32 µg/mL (≈ 96 µM) | inactive | inactive | 12 mm | 32 µg/mL (≈ 96 µM) | inactive | – | – | – |
| COc1ccc(/C=N/Nc2nc(=S)[nH]c(-c3ccc(Br)cc3)c2C#N)cc1 | 16 mm | 32 µg/mL (≈ 72.7 µM) | 16 mm | 18 mm | 32 µg/mL (≈ 72.7 µM) | – | – | 12 mm | 32 µg/mL (≈ 72.7 µM) | 14 mm | – | 32 µg/mL (≈ 72.7 µM) | 32 µg/mL (≈ 72.7 µM) |
| N#Cc1c(-c2ccc(F)cc2)[nH]c(=S)n2cnnc12 | 19 mm | 16 µg/mL (≈ 59 µM) | 18 mm | 22 mm | 16 µg/mL (≈ 59 µM) | – | – | 14 mm | 16 µg/mL (≈ 59 µM) | 19 mm | – | 16 µg/mL (≈ 59 µM) | 16 µg/mL (≈ 59 µM) |
| COc1cc(-c2[nH]c(=S)nc(N/N=C/c3ccc(F)cc3)c2C#N)cc(OC)c1OC | 17 mm | 32 µg/mL (≈ 72.8 µM) | 16 mm | 19 mm | 32 µg/mL (≈ 72.8 µM) | – | – | 12 mm | 32 µg/mL (≈ 72.8 µM) | 15 mm | – | 32 µg/mL (≈ 72.8 µM) | 32 µg/mL (≈ 72.8 µM) |
| COc1cc(-c2[nH]c(=S)n3nnnc3c2C#N)cc(OC)c1OC | 12 mm | 16 µg/mL (≈ 46.5 µM) | inactive | 14 mm | 32 µg/mL (≈ 92.9 µM) | inactive | inactive | 12 mm | 32 µg/mL (≈ 92.9 µM) | inactive | – | – | – |
| N#Cc1c(-c2ccc(F)cc2)[nH]c(=S)n2nnnc12 | 15 mm | 16 µg/mL (≈ 58.8 µM) | inactive | 15 mm | 32 µg/mL (≈ 118 µM) | inactive | inactive | 13 mm | 32 µg/mL (≈ 118 µM) | inactive | – | – | – |
| Cc1nc2c(C#N)c(-c3ccc(Br)cc3)[nH]c(=S)n2n1 | 6 mm | 128 µg/mL (≈ 370 µM) | 8 mm | 7 mm | 128 µg/mL (≈ 370 µM) | – | – | 6 mm | 128 µg/mL (≈ 370 µM) | 7 mm | – | 128 µg/mL (≈ 370 µM) | 256 µg/mL (≈ 739 µM) |
| COc1ccc(/C=N/Nc2nc(=S)[nH]c(-c3cc(OC)c(OC)c(OC)c3)c2C#N)cc1 | 15 mm | 32 µg/mL (≈ 70.9 µM) | 15 mm | 17 mm | 32 µg/mL (≈ 70.9 µM) | – | – | 12 mm | 32 µg/mL (≈ 70.9 µM) | 15 mm | – | 32 µg/mL (≈ 70.9 µM) | 32 µg/mL (≈ 70.9 µM) |
